For 10 molecules, IC50 results are on record in ChEMBL document CHEMBL2429802, “Cytotoxic oxepinochromenone and flavonoids from the flower buds of Rosa rugosa” (J Nat Prod, 2013).

Common to all, as to format: functional, cell-based
The nature of assay [1]: Cytotoxicity against human SH-SY5Y cells assessed as growth inhibition after 72 hrs by MTT assay. In a few lines: (§1)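 2500 cells per well seeded in MEM medium and incubated 24 h. Medium then replaced with fresh medium containing compound at 100 to 1.5625 μM (six 2-fold dilutions). OD595 read after MTT on control wells at 0 and 72 h and on treated wells at 72 h. IC50 taken as the concentration inhibiting 50% of cell growth. Paclitaxel served as positive control.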
Background: Tetrazolium dyes change colour on reduction, which living cells bring about.

A further assay concerns A549. Put plainly: Cytotoxicity against human A549 cells assessed as growth inhibition after 72 hrs by MTT assay. Particulars: A549, 72 h. The method in brief: as §1
A further assay has as its system PC-3. Put plainly: Cytotoxicity against human PC3 cells assessed as growth inhibition after 72 hrs by MTT assay. Particulars: PC-3, 72 h. The method in brief:
as §1

For the next assay, the system named is MCF7. Put plainly: Cytotoxicity against human MCF7 cells assessed as growth inhibition after 72 hrs by MTT assay. Particulars: MCF7, 72 h. The method in brief:
as §1

For another assay, the system named is NB-4. Put plainly: Cytotoxicity against human NB4 cells assessed as growth inhibition after 72 hrs by MTT assay. Particulars: NB-4, 72 h. In a few lines:
as §1

In the case of `COC(=O)[C@@]1(O)c2c(oc(-c3ccc(O)cc3)cc2=O)OC=C[C@@H]1O`, the 50% inhibitory concentration (IC50) is over 10 µM in assay [1]; 7.2 µM in the assay with A549; 6.8 µM in the assay with PC-3; over 10 µM in the assay with MCF7; over 10 µM with NB-4.
In the case of `COc1ccc([C@@H]2COc3cc(OC)c(O)cc3[C@H]2O)cc1`, the IC50 (in assay [1]; with A549; in the assay on PC-3; in the assay on MCF7; with NB-4) was over 10 µM in each case.
As for `CC(=O)O[C@H]1C(=O)[C@@]2(C)[C@H]([C@H](OC(=O)c3ccccc3)[C@]3(O)C[C@H](OC(=O)[C@H](O)[C@@H](NC(=O)c4ccccc4)c4ccccc4)C(C)=C1C3(C)C)[C@]1(OC(C)=O)CO[C@@H]1C[C@@H]2O` [PACLITAXEL], the IC50 in assay [1] stood at 0.2 µM.
For the molecule `COc1ccc2c(c1CCO)O[C@@H](c1ccc(O)cc1O)CC2`, the IC50 (in assay [1]; in the assay with A549; in the assay with PC-3; in the assay with MCF7; in the assay with NB-4) was over 10 µM each time.
Regarding `O=C(OC[C@H]1O[C@@H](Oc2c(-c3ccc(O)cc3)oc3cc(O)cc(O)c3c2=O)[C@H](O)[C@@H](O)[C@@H]1O)c1ccc(O)cc1`, the IC50 is 8.2 µM in assay [1]; over 10 µM in the assay with A549; over 10 µM with PC-3; 7.3 µM with MCF7; 4.7 µM in the assay with NB-4.
As to `COc1c(O)ccc(C/C=C/c2ccc3c(c2)OCO3)c1OC`, the IC50 (in assay [1]; in the assay on A549; in the assay on PC-3; in the assay on MCF7; in the assay on NB-4) was over 10 µM each time.
With `COc1cc(/C=C/Cc2ccc(O)c(OC)c2OC)cc2c1OCO2`, the IC50 (in assay [1]; in the assay with A549; with PC-3; in the assay on MCF7; in the assay on NB-4) was over 10 µM throughout.
Regarding `COc1cc2c(cc1OC)[C@@H](O)[C@H](c1ccc(O)cc1)CO2`, the IC50 (in assay [1]; in the assay with A549; with PC-3; in the assay with MCF7; with NB-4) was over 10 µM throughout.
With `COc1cc2c(=O)cc(-c3ccc(O)c(O)c3)oc2c(C(C)=O)c1OC`, the IC50 was determined as 4.3 µM in assay [1]; 1.2 µM in the assay with A549; 8.4 µM in the assay with PC-3; 2.8 µM in the assay on MCF7; 3.6 µM in the assay with NB-4.
Turning to `COC(=O)c1cc(O)cc2oc(-c3ccc(OC)cc3)cc(=O)c12`, the IC50 in assay [1] stood at 2.5 µM; with A549, 6.7 µM; in the assay with PC-3, 4.8 µM; in the assay on MCF7, 2.3 µM; in the assay on NB-4, 2.2 µM.

Broadly, the IC50 is the concentration needed to halve the response being measured.
